Here are results for ten molecules from ChEMBL document CHEMBL3813625, “Discovery of a Novel, Orally Efficacious Liver X Receptor (LXR) β Agonist” (J Med Chem, 2016).

Series [1] in a line: Half life in mouse liver microsomes. The format is ADME.
The nature of series [2]: Half life in rat liver microsomes. The format is ADME. In general terms: Liver microsomes are a subcellular fraction often used to study metabolism.
Series [3] concerns the target T1, Oxysterols receptor LXR-beta (Homo sapiens, UniProt P55055).
T1 sequence (P55055 whole entry): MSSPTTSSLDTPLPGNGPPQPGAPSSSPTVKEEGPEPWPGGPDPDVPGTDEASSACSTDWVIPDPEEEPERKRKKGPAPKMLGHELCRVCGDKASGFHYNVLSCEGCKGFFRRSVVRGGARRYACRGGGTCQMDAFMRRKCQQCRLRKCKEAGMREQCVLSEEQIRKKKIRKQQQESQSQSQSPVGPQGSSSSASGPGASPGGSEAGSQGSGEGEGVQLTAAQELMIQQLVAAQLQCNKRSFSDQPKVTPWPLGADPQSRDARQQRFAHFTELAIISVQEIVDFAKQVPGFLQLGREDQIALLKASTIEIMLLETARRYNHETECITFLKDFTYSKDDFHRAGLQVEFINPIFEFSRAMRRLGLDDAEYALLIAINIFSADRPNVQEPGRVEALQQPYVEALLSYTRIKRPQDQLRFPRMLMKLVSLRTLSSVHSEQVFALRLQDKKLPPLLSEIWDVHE
Briefly: Agonist activity at human LXRbeta by Gal4 assay. A digest of the protocol:
(§1)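 Cells were co-transfected with pG5-luc reporter and a Gal4 fusion of the ligand-binding domain (pGal4-LXRα LBD for α, pGal4-LXRβ LBD for β). Twenty hours after transfection, cells were treated with compound for 16 h. Agonist activity was read as luciferase signal and EC50 derived. Values are the average of at least two independent determinations.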

The target of series [4] is T1, Oxysterols receptor LXR-beta. Nature of the series: Binding to human LXRbeta.
Series [5] deals with T2, Oxysterols receptor LXR-alpha (Homo sapiens, UniProt Q13133).
T2 sequence (Q13133 whole entry): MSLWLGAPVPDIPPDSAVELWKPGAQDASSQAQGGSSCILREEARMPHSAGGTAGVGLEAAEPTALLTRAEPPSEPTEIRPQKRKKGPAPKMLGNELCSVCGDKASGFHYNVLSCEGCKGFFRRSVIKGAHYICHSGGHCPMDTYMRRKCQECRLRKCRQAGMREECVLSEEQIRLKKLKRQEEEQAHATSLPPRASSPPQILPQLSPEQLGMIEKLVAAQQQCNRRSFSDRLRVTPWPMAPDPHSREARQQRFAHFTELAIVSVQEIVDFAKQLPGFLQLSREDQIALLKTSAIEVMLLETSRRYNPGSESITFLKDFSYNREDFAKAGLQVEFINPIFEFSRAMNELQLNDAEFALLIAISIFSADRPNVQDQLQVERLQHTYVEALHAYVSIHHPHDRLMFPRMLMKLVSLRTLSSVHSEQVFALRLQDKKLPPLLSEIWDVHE
Nature of the series: Agonist activity at human LXRalpha by Gal4 assay. A digest of the protocol: as §1

Series [6] has as its target T2, Oxysterols receptor LXR-alpha. Nature of the series: Binding affinity to human LXRalpha.
Series [7] has the same target. Briefly: Agonist activity at human LXRalpha coexpressed in African green monkey CV1 cells by Gal4 responsive reporter gene assay. The format is cell-based, CV-1. In general terms: In a reporter assay the amount or activity of a reporter protein is the signal.
Series [8] deals with T1, Oxysterols receptor LXR-beta. Nature of the series: Agonist activity at human LXRbeta coexpressed in African green monkey CV1 cells by Gal4 responsive reporter gene assay. The format is cell-based, CV-1.
Series [9] has the same target. Briefly: Agonist activity at human LXRbeta ligand binding domain(155 to 460 residues) transfected in HEK293 cells after 16 hrs by Gal4-luciferase reporter gene assay. The format is cell-based.
The target in series [10] is T2, Oxysterols receptor LXR-alpha. Briefly: Agonist activity at human LXRalpha ligand binding domain(167 to 447 residues) transfected in HEK293 cells after 16 hrs by Gal4-luciferase reporter gene assay. The format is cell-based.
The target of the next series is T3, Retinoid X receptor (Homo sapiens, UniProt P28702+P48443+P19793).
T3 sequence (P28702 whole entry): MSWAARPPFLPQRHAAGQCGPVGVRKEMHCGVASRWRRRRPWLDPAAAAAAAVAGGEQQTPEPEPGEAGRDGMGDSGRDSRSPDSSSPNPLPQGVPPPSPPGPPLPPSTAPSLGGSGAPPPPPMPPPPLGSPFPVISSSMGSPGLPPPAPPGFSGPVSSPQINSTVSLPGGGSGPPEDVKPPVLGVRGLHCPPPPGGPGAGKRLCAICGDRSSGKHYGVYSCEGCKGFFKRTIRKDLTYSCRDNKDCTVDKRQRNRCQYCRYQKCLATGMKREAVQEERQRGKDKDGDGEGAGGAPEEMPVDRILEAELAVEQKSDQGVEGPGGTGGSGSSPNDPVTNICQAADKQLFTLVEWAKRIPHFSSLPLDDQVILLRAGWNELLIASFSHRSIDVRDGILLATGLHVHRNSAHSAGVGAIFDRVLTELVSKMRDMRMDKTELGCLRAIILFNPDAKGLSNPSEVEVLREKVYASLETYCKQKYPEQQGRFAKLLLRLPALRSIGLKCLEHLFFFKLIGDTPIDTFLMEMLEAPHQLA
T3 sequence (P48443 whole entry): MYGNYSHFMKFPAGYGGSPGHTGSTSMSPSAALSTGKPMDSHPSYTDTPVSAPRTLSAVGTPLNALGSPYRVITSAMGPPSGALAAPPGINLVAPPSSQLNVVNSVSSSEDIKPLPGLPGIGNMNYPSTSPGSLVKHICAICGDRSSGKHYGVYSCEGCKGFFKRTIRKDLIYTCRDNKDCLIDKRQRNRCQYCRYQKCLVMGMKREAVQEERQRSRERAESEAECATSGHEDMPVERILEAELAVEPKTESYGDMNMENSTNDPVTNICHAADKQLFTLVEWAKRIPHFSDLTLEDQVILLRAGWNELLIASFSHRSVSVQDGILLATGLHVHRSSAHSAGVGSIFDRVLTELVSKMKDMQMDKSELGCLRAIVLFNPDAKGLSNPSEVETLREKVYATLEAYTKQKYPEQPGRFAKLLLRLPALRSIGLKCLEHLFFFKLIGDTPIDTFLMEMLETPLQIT
T3 sequence (P19793 whole entry): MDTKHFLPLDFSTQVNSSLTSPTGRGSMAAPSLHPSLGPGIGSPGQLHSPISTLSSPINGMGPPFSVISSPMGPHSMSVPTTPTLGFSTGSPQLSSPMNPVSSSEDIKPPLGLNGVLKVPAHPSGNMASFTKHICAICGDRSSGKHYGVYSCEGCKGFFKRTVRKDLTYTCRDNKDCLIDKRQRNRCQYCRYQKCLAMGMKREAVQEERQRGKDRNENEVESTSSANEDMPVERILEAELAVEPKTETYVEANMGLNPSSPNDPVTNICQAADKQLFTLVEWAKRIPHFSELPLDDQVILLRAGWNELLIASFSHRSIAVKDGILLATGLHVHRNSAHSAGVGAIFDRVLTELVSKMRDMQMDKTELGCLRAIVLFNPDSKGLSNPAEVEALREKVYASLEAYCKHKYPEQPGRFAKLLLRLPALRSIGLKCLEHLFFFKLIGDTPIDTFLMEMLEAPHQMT
Briefly: Inhibition of RXR (unknown origin). The format is protein assay.

Series [11] addresses T4, Nuclear receptor ROR-alpha (Homo sapiens, UniProt P35398).
T4 sequence (P35398 whole entry): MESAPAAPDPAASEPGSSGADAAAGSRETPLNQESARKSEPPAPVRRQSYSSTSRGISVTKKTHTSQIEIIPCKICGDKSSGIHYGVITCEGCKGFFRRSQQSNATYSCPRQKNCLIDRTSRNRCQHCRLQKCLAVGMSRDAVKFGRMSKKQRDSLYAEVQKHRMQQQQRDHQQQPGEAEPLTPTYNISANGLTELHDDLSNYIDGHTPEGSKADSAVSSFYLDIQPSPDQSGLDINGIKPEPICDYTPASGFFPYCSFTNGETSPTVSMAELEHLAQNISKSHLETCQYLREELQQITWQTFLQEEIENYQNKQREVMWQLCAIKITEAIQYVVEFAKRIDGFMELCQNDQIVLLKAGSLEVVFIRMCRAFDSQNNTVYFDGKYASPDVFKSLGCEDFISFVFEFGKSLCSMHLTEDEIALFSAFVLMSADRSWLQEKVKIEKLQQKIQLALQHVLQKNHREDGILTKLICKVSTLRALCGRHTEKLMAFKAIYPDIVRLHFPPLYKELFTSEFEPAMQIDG
Briefly: Inhibition of RORalpha receptor (unknown origin).

Series [12] has as its target T5, Mineralocorticoid receptor (Homo sapiens, UniProt P08235).
T5 sequence (P08235 whole entry): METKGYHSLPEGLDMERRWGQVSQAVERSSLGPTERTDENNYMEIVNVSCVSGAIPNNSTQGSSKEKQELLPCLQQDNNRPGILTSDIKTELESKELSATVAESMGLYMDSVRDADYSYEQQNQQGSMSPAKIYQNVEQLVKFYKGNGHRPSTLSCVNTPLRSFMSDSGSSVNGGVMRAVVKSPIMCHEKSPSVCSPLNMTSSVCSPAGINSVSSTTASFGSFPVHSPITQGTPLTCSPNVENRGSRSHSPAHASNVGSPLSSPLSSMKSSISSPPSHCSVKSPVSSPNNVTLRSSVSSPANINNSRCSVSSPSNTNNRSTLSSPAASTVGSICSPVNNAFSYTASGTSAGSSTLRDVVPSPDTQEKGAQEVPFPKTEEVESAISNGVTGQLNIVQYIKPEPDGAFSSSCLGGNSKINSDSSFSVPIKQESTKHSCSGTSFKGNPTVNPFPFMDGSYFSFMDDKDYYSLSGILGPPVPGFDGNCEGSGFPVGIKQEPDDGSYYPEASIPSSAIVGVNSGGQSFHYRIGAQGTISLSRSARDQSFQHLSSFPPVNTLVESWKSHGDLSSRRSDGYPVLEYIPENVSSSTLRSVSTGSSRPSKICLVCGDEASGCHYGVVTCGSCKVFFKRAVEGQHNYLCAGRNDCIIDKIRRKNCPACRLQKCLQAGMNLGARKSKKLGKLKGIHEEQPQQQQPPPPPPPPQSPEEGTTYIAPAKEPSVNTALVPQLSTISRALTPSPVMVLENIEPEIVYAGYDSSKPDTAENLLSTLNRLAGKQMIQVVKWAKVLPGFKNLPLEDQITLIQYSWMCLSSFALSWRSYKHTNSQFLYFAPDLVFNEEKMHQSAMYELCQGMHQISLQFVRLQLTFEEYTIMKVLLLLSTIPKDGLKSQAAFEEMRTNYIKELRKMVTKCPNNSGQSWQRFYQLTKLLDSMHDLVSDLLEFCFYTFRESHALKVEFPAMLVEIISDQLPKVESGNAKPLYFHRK
Nature of the series: Inhibition of Mineralocorticoid receptor (unknown origin).

Series [13] in a line: Half life in human liver microsomes. The format is ADME.
The nature of series [14]: Half life in cynomolgus monkey liver microsomes. The format is ADME, Macaca fascicularis.
Series [15] has as its target T6, Nuclear receptor subfamily 1 group I member 2 (Homo sapiens, UniProt O75469).
T6 sequence (O75469 whole entry): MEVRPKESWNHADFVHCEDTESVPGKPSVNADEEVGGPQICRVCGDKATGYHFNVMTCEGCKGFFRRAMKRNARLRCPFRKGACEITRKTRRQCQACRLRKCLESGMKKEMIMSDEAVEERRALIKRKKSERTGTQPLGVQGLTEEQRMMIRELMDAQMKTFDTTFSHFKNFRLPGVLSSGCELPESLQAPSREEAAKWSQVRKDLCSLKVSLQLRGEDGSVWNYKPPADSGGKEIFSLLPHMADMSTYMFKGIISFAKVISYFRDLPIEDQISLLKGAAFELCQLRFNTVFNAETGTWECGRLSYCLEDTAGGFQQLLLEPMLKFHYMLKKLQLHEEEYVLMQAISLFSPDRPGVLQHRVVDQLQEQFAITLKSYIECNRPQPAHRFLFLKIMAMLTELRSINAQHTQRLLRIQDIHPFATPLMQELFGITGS
Briefly: Inhibition of PXR (unknown origin).

With `CC(C)[C@@H]1CN(c2cccc(S(C)(=O)=O)c2)CCN1c1nccc(C(F)(F)F)n1`, the half-life (in general, how long it takes for the measured level to halve) in series [1] stood at 8 min; in [2], 11 min.
Consider `O=C(O)Cc1cccc(OCCCN(Cc2cccc(C(F)(F)F)c2Cl)CC(c2ccccc2)c2ccccc2)c1`, for which the EC50 (in general, the concentration at which the effect is half-maximal) in series [3] worked out at 390 nM; in series [4], 5 nM; in [5], 1130 nM; in [6] it was 22 nM.
Molecule `CC(C)[C@H]1CN(c2ccc(CO)c(S(C)(=O)=O)c2)CCN1c1ncc(CO)c(C(F)(F)F)n1` showed a half-life in series [2] of 25 min.
`C[C@H](CC[C@@H]1OC1(C)C)[C@H]1CC[C@H]2[C@@H]3CC=C4C[C@@H](O)CC[C@]4(C)[C@H]3CC[C@]12C` [24(S),25-EPOXYCHOLESTEROL]: the EC50 was 117 nM in series [7], 168 nM in [8], over 20000 nM in series [4] and over 20000 nM in [6].
With `FC(F)(F)c1ccc(CN2CCN(c3ccccc3)CC2c2ccccc2)cn1` (stereo unspecified), the half-maximal effective concentration (EC50) in series [9] and in series [10] was over 20000 nM each time.
In the case of `CC(C)[C@@H]1CN(c2ccc(CO)c(S(C)(=O)=O)c2)CCN1c1ncc(CO)c(C(F)(F)F)n1`, the IC50 (on Retinoid X receptor; in series [11]; in series [12]; in [15]) was over 10000 nM throughout. Also, the half-life in series [13] was determined as 43 min; in series [14], 10 min; in series [1], 40 min; in [2], 70 min.
`CC(C)[C@@H]1CN(c2ccc(F)c(S(C)(=O)=O)c2)CCN1c1ncc(CO)c(C(F)(F)F)n1`: the half-life in [13] was found to be 22 min; in series [1] it was 38 min; in series [2], 36 min.
As to `CC(C)[C@@H]1CN(c2ccc(F)c(S(C)(=O)=O)c2)CCN1c1nccc(C(F)(F)F)n1`, the half-life in series [1] turned out to be 11 min; in [2], 5 min.
For `CC(C)[C@@H]1CN(c2ccc(F)c(S(C)(=O)=O)c2)CCN1c1ncc(Cl)c(C(F)(F)F)n1`, the values for the half-life in [13] and in [2] were 19 min and 42 min, respectively.
Turning to `CC(C)[C@@H]1CN(c2ccc(F)c(S(C)(=O)=O)c2)CCN1c1ncc(C(C)(C)O)c(C(F)(F)F)n1`, the results for the half-life in series [13], in series [1] and in series [2] were 56 min, 72 min and 51 min, respectively.
